Source: paper PMC4729448 (Molecular cancer therapeutics, 2013)

Columns and labels:
[1] = system: microtubule network in OE33 cells; assay: Anti-α-Tubulin immunofluorescence of microtubule network in OE33 cells; type: cell-based; conditions: 48 h
OE33 xenograft tumors = assay: OE33 tumor xenograft in athymic nude mice; type: in vivo, athymic nude mice (BALB/c-nu/nu); conditions: 12 days; for effect on growth of established OE33 xenograft tumors: 75 mg/kg/day orogastric
OE33 cells [2] = assay: Phase-contrast cellular morphology of OE33 cells; type: cell-based; conditions: 48 h
OE33 cells [3] = assay: Crystal violet cell proliferation assay; type: cell-based; conditions: for IC50: Homo sapiens, OE33, 48 h, read-out: IC50, OE33 cell proliferation/viability
[4] = Pharmacokinetic analysis in cannulated rat model; type: in vivo, Sprague Dawley rats; conditions: for observable effects in the animals following dosing: rat pharmacokinetic studies
Method in brief: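 Fasted male Sprague Dawley rats fitted with carotid artery and jugular and/or femoral vein catheters. Dosed iv or orally with 0.2 micron-filtered solutions; automated sampling allowed both routes in the same animal. Plasma separated by centrifugation and stored at -80 °C. Prodrug, 2-ME2 and metabolites quantified by LC-MS/MS against deuterated internal standards. Parameters from non-parametric analysis; animals observed after dosing.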

[5] = oral administration, published literature ref 1, 10-12; cited from earlier work
[6] = Dissolution in sterile water; type: physicochemical
[7] = system: microtubule distribution in OE33-tumor xenografts; assay: Anti-α-Tubulin immunofluorescence of OE33 tumor xenograft sections; type: in vivo, athymic nude mice (BALB/c-nu/nu); conditions: treated OE33-tumor xenograft sections vs untreated
[8] = Sprague-Dawley, rat, plasma, iv, 5.21 mg/kg

Row | Structure (SMILES) | microtubule disruption ([1]; 5 μM) | effect on growth of established OE33 xenograft tumors (OE33 xenograft tumors) | alteration of cellular morphology compared to 2-ME2-PD1 (OE33 cells [2]; 2.5 μM or 5 μM) | IC50 (OE33 cells [3]) [µM] | AUC(0-t) [4, 8] [ng·h/mL] | Cmax [4, 8] [ng/mL] | half-life [4, 8] [min] | observable effects in the animals following dosing [4] | serum bioavailability [5] | microtubule disruption ([1]; 2.5 μM) | solubility in sterile water [6] | reduction in tumor volume relative to the control group (OE33 xenograft tumors; oral 75 mg/kg/d) [%] | alteration of cellular morphology (OE33 cells [2]; 2.5 μM) | alteration of cellular morphology (OE33 cells [2]; 5 μM) | microtubule distribution and cellular morphology in tumor xenografts [7] | IC50 fold higher than 2-ME2 (OE33 cells [3]; OE33 viability, 48 h) [fold]
1 | COc1cc2c(cc1O)CC[C@@H]1[C@@H]2CC[C@]2(C)[C@@H](O)CC[C@@H]12 [2-ME2, 2-Methoxyestradiol] | totally disrupted | inconsistent | much more drastic | ~6 | 321 | 1220 | 59 | no observable effects | 1 - 2% |  |  |  |  |  |  | 
2 | COc1cc2c(cc1OCOP(=O)([O-])[O-])CC[C@@H]1[C@@H]2CC[C@]2(C)[C@@H](OC(C)=O)CC[C@@H]12.[Na+].[Na+] [2-ME2-PD1, disodium (((8R,9S,13S,14S,17S)-17-acetoxy-2-methoxy-13-methyl-7,8,9,11,12,13,14,15,16,17-decahydro-6H-cyclopenta[a]phenanthren-3-yl)oxy)methyl phosphate] | significantly disrupted | inhibited the growth |  | ~17 |  |  |  | no observable effects |  | not very prominent | readily dissolves in sterile water | 60 ± 5 | mild to no alterations | atrophy | striking alteration in microtubule distribution | ~3
